Rows were chosen to be rich in hits. Some 2.1% of all compounds tested hit in one or more screens of this group.
SUMO1-SIM PPI: modulators of SUMO1 protein-protein interactions, primary screen, biochemical, uHTS; Small ubiquitin-related modifier 1 (Homo sapiens), P63165; SUMO1 binding to a labelled peptide, TR-FRET, 1 h; inhibition, % at 20 µM; hit rate 0.33% among 360,000; in the data active means inhibition above about 37%
Target sequence (P63165 whole entry, looked up): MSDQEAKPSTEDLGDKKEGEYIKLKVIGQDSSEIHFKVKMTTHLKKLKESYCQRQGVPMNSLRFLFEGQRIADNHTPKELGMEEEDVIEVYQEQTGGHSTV
STEP block: STEP phosphatase inhibitors, primary screen, biochemical, fluorescence intensity, uHTS. recombinant STEP, OMFP fluorogenic substrate. inhibition, % at 20 µM. hit rate 0.25% among 360,000;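 active means inhibition at 20 µM, scaled per plate between control wells, above about 37%, limit read from the data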;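 further: 0% = DMSO with enzyme and substrate and 100% = substrate only without enzyme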
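medium = Bis-Tris buffer pH 6.0, 2.5 mM DTT, 0.005% Tween 20 | test system = STEP (striatal-enriched tyrosine phosphatase) enzyme, cell-free | measure = normalized % inhibition | compound dosing = 20 µM, 1% DMSO | also added = 25 µM OMFP | schedule = reaction 20 min, ambient temperature | measured by = fluorescence read at 480 nm ex / 540 nm em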
DNMT1 block: human DNMT1 methyltransferase inhibitors, primary screen, biochemical, molecular beacon, fluorescence, HinP1I cleavage, uHTS; DNA (cytosine-5)-methyltransferase 1 (Homo sapiens), P26358; inhibition (reported as % activation of signal), % at 10 µM; hit rate 0.83% among 360,000; in the data active means inhibition above about 50%
GRK2 inh: compounds blocking aptamer binding on GRK2 – biochemical, human GRK2, bead flow cytometry, HTS, primary screen; Beta-adrenergic receptor kinase 1 (Homo sapiens), P25098; FAM-aptamer displacement from GRK2; inhibition of aptamer binding, % at 10 µM; hit rate 0.59% among 330,000;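 active means inhibition of aptamer binding above 40%, roughly 3 SD of noise, on plates passing a quality check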;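 further: median bead fluorescence of bound FAM aptamer so fluorescent compounds give negative values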
Scp1 inh: Scp-1 phosphatase inhibitors, primary screen, biochemical, colorimetric, uHTS | Carboxy-terminal domain RNA polymerase II polypeptide A small phosphatase 1 (Homo … | Recombinant Scp1, phosphopeptide, malachite green phosphate absorbance | inhibition, % at 20 µM | hit rate 0.88% among 340,000;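 active means inhibition above about 50% at 20 µM, limit read from the data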;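 further: plate controls were DMSO wells with enzyme for no effect and wells lacking enzyme for full effect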
Target sequence (Q9GZU7 76-261 limits assumed): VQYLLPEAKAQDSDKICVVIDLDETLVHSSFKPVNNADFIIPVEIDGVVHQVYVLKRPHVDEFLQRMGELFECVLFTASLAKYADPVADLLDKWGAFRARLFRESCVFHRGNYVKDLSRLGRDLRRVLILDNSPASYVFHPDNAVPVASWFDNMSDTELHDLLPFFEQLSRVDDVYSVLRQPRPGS
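System: truncated SCP-1 phosphatase (76-261aa); medium: Tris acetate buffer pH 5.5 with MgCl2 and Tween-20; incubation: 45 min room-temperature reaction, 5 min colour, 30 min stabiliser; compound: single 20 µM dose, 1% DMSO; reagent: Phosphorylated 17-residue peptide substrate; read-out: % inhibition at 20 µM; technique: colorimetric free-phosphate detection, absorbance 630 nm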
LMPTP inh: LMPTP phosphatase inhibitors, primary screen, biochemical, fluorescence intensity, uHTS. recombinant LMPTP-A, OMFP fluorogenic substrate. hit rate 0.22% among 360,000. inhibition, % at 20 µM. Low molecular weight phosphotyrosine protein phosphatase (Homo sapiens), P24666;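 active means compounds that cut the enzyme signal by at least half of the control window in the single-dose screen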;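 further: plate controls were DMSO wells with enzyme plus substrate for no effect and substrate without enzyme for full effect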
Target sequence (P24666 whole entry, looked up): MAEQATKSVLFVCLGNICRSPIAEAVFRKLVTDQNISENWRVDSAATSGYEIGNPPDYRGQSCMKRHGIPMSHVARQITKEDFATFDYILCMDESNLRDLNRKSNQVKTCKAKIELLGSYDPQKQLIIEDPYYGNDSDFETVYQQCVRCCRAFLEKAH
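Assay system: LMPTP-A phosphatase enzyme | Input: 0.625 nM enzyme | Also added: Fluorogenic phosphatase substrate OMFP at 400 µM final | Compound dosing: One test concentration per compound, 20 µM, with 3% DMSO overall | Schedule: 50 min enzyme reaction at room temperature, protected from light | Signal: Fluorescence intensity | Benchmarks: no-enzyme and uninhibited controls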
GRK2 CP1: GRK2 aptamer-displacing inhibitors, retest, confirmation, biochemical, cherry pick 1, bead flow cytometry. shares compounds with GRK2 inh. aptamer displacement, % at 10 µM. hit rate 4% among 2,000. bead-bound GRK2, FAM-aptamer displacement;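 active means aptamer displacement above 40%, near three times the noise of non-fluorescent compounds, on plates passing quality checks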;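 further: negative values mostly reflect intrinsic compound fluorescence rather than true enhancement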
Aptamer quench 1: fluorescent aptamer quenching in GRK2 counter-screen dose response. shares compounds with GRK2 inh. Fluorescent RNA aptamer beads, flow cytometry; stronger effect = higher value. fluorescence change (kMESF span), kMESF (test concentration not listed). 110 tested, under 10 active. AID 504521;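 active means compounds whose bead fluorescence drops by more than 37 kMESF across the dose range, marking them as dye quenchers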
Aptamer quench SP: counter-screen for GRK2 aptamer inhibitors: fluorescent aptamer quenchers; shares compounds with GRK2 inh; Carboxyfluorescein RNA aptamer on beads, flow cytometry quenching; stronger effect = lower value; fluorescence response (% of DMSO), % at 10 µM; 2,000 tested, under 10 active;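 active means compounds that quench the bead-bound fluorescent RNA probe, cutting fluorescence to under half of the solvent control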;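 further: counterscreen run without GRK2 so only probe quenching by compound is measured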
Aptamer quench 2: fluorescence quenching of FAM-labeled RNA aptamer, dose response, artefact control for GRK2 aptamer inhibitor project, biochemical, flow cytometry, cherry pick 2. change in fluorescence (kMESF span), kMESF (test concentration not listed). Streptavidin beads. AID 504819, 2011. shares compounds with GRK2 inh. 25 tested, under 10 active;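 active means compounds quenching the bead-bound labeled aptamer, with fluorescence dropping by more than 37 kMESF over the dose range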
FAM quench PS1: quenchers of FAM-labeled RNA aptamer fluorescence, dose response, artefact control for GRK2 aptamer binding project, biochemical, powder set 1, flow cytometry; fluorescence ratio to DMSO, % at 11.1 µM; Bead-bound FAM RNA aptamer fluorescence quenching; stronger effect = lower value; shares compounds with GRK2 inh; AID 588496, 2011; 35 tested, under 10 active;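 active means compounds that dim the fluorescent label, raw bead signal shifting by over 33 units between lowest and highest dose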
Scp-1 conf: Scp-1 phosphatase inhibitors, retest, confirmation, biochemical, colorimetric, single concentration; shares compounds with Scp1 inh; recombinant SCP-1 catalytic domain, phosphate release, malachite green absorbance; inhibition, % at 20 µM; hit rate 61% among 2,500; AID 540281, 2011;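 further: plate controls were DMSO with enzyme for no effect and buffer wells lacking enzyme for full effect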
Scp-1 MG ctr: colorimetric readout interference by compounds, confirmation, artefact control for Scp-1 inhibitor project, biochemical, single concentration; 2,500 tested, under 10 active; shares compounds with Scp1 inh; apparent inhibition (interference), % at 20 µM; AID 540313, 2011; Colorimetric interference counterscreen, malachite green absorbance 630 nm;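 further: compounds added after enzyme reaction finished so only phosphate colour detection is probed; plate controls were DMSO wells with completed Scp-1 reaction for no effect and substrate wells lacking enzyme for full effect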
Scp-1 Tm shift: Scp-1 binding by thermal shift, confirmation, orthogonal assay for Scp-1 inhibitor project, biophysical, differential scanning fluorimetry | shares compounds with Scp1 inh | Recombinant SCP1, Sypro Orange thermal shift Tm | thermal shift relative to vanadate control, % at 40 µM | hit rate 25% among 1,500 | AID 540329, 2011;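 active means substances whose mean melting-temperature shift, as a percentage of the reference inhibitor's shift, reaches about 5.3%, limit read from the data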;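 further: 0% = Tm of DMSO wells and 100% = Tm with sodium orthovanadate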
DNMT1 interf DR: spectral interference with molecular beacon fluorescence, dose response, artefact control for DNMT1 inhibitor project, biochemical, fluorescent molecular beacon; 200 tested, under 10 active; IC50, µM; shares compounds with DNMT1 block; spectral interference counter-screen; call rule not given here
DNMT1 confirm: DNMT1 methyltransferase inhibitor retest, confirmation, biochemical, molecular beacon, fluorescence, single concentration; inhibition, % at 10 µM; shares compounds with DNMT1 block; DNMT1 molecular beacon HinP1I cleavage; AID 602385, 2012; hit rate 8% among 2,300;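 active means average inhibition of at least 30% in the single-concentration confirmation test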
DNMT1 interf: shows spectral interference in the DNMT1 beacon assay | hit rate 1% among 2,300 | DNMT1 molecular beacon spectral interference counterscreen, fluorescence 485/520 | shares compounds with DNMT1 block | AID 602387 | activation (fluorescence interference), % at 10 µM;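 active means activation of at least 30% at 10 µM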;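 further: DNMT1 catalytic domain with a HinP1I cleavage step and a FAM/dabcyl DNA beacon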
Starred values were filed as active, the others as inactive; · = not tested or not shown.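 How the source made its calls, unless noted: active means inhibition of at least 30% at 20 µM; inactive means the rest.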

SMILES	SUMO1-SIM PPI	STEP block	DNMT1 block	GRK2 inh	Scp1 inh	LMPTP inh	GRK2 CP1	Aptamer quench SP	Scp-1 conf	Scp-1 MG ctr	Scp-1 Tm shift	DNMT1 confirm	DNMT1 interf	others
O=C(N/N=C/c1cccnc1)c1cccc(NC(=O)c2ccc(Cl)cc2)c1	66*	97*	-8	39	82*	20	-5	93	65*	-12	2	·	·
O=C(O)c1cc(-c2ccc(/C=C3\NC(=O)N(c4ccc(Cl)cc4)C3=O)o2)ccc1Cl	29	39	99*	50*	74*	2	25	109	·	·	·	21	-2
CCOc1ccc(S(=O)(=O)NCc2ccccc2Cl)cc1C(N)=O	2	-4	-3	0	0	-1	·	·	-21	-19	·	·	·
COc1cccc(-n2cnc3c(sc4nc(N5CCOCC5)c5c(c43)CCCC5)c2=O)c1	1	2	-11	0	2	3	·	·	·	·	·	·	·
COC(=O)\C(C(C)=O)=C(/C=C/C=C/C=C/N(C)C)N(C)C	-2	10	109*	71*	74*	1	35	95	·	·	·	37*	19	DNMT1 interf DR=>99
COc1ccc(/C=C(\NC(=O)c2ccc(C)cc2)C(=O)NCCCn2ccnc2)cc1OC	-11	-1	1	0	1	-6	·	·	·	·	·	·	·
Cc1ccc(NC2=NC(C(=O)Nc3ccc(C)c(C)c3)CC(=O)N2)cc1 (stereo not given)	-2	1	4	0	0	-2	-3	102	·	·	·	·	·
Cc1ccc(OCC(=O)c2c(N)n(C)c(=O)n(C)c2=O)c([N+](=O)[O-])n1	12	4	82*	77*	66*	2	60*	96	·	·	·	23	3	Aptamer quench 1=19
O=C(CCCN1C(=O)/C(=C/c2ccco2)SC1=S)Nc1ccccc1C(=O)O	75*	48*	86*	11	69*	19	·	·	·	·	·	1	-2
COc1ccc(/C(C)=N/NC(=O)CNC(=O)/C=C\c2ccco2)cc1	-4	0	19	11	82*	-1	·	·	64*	-12	-6	·	·
CCC(C)C(NC(=O)/C(=C\c1ccccc1)NC(=O)c1ccc(OC)cc1)C(=O)O (stereo not given)	0	0	0	0	-14	-2	·	·	·	·	·	·	·
CC1(OC(=O)c2ccc(Cl)nc2)C(=O)C=C2C=C3CCCN3C=C2C1=O (stereo not given)	15	10	66*	4	65*	4	·	·	16	-12	·	6	4
CC(C)NC(=O)C1(C)CCN1C(=O)c1cccn1C (stereo not given)	4	-1	2	·	·	-2	·	·	·	·	·	·	·
CCOC(=O)N1CCC(=NNC(=O)c2ccc(O)cc2)CC1	0	1	-3	2	-4	-1	·	·	·	·	·	·	·
O=C(Nc1cccc([N+](=O)[O-])c1)c1cccc(C(=O)Nc2cccc([N+](=O)[O-])c2)c1	70*	22	86*	67*	74*	8	27	101	85*	-11	4	27	2
Cc1c(/C(O)=C2/C(=O)C(=O)N(CCN3CCOCC3)C2c2cccnc2)cnn1-c1ccccc1 (stereo not given)	-6	-6	0	0	-3	-4	·	·	·	·	·	·	·
CCN(CC)c1ccc(NC(=O)CCS(=O)(=O)c2ccc(Br)cc2)c(C)c1	27	4	97*	83*	82*	-1	73*	91	49*	-16	-14	42*	4	Aptamer quench 1=55*;Aptamer quench 2=4.6;FAM quench PS1=98;DNMT1 interf DR=>99
Cc1ccc(NC(=O)CSc2ccccc2NC(=O)c2ccccc2)cc1Cl	0	-1	21	1	-7	2	·	·	·	·	·	·	·
CN(C(=O)CCOc1ccccc1)c1c(N)n(Cc2ccccc2)c(=O)[nH]c1=O	-1	0	-3	0	-3	-1	·	·	·	·	·	·	·
CCCCn1c(NS(=O)(=O)c2ccc(C)cc2)c(S(=O)(=O)c2ccccc2)c2nc3ccccc3nc21	50*	3	55*	0	-17	25	-5	97	·	·	·	2	-6

Assay outcomes from PubChem BioAssay.
